Tests used:
[1] = test system: Mus musculus; experiment: Anti-seizure activity was evaluated by Maximal electroshock seizure (MES) test at dose 100 mg/kg after 0.5 hours; +++ denotes antiseizure activity; type: functional, organism-based; parameters: dose 100 mg/kg
Outline: (§1)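 Phase I screen in mice: ip injection at 30, 100, 300 and 600 mg/kg in 30% PEG 400 (0.01 mL/g). Test run 0.5 h and 4 h after dosing. 60-Hz AC, 50 mA, via corneal electrodes for 0.2 s. Protection means abolition of hind-leg tonic extension. Scored ++++ to + for activity at 30 to 600 mg/kg.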

[2] = test system: Mus musculus; experiment: Anti-seizure activity was evaluated by Maximal electroshock seizure (MES) test at dose 100 mg/kg after 4.0 hours; +++ denotes antiseizure activity; type: functional, organism-based; parameters: dose 100 mg/kg; outline: as §1
[3] = test system: Mus musculus; experiment: Anti-seizure activity was evaluated by Neurologic toxicity (rotarod test) at dose 600 mg/kg after 0.5 hours; + denotes neurotoxicity; type: functional, organism-based; parameters: dose 600 mg/kg
Outline: (§2)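 Phase I neurotoxicity in mice by rotorod ataxia test. Compound given ip at 30, 100, 300 or 600 mg/kg in 30% PEG 400, read 0.5 h and 4 h after. Scored ++++ to + for toxicity at 30 to 600 mg/kg; - means no toxicity.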

[4] = test system: Mus musculus; experiment: Anti-seizure activity was evaluated by Neurologic toxicity (rotarod test) at dose 600 mg/kg after 4.0 hours; + denotes neurotoxicity; type: functional, organism-based; parameters: dose 600 mg/kg; outline: as §2
[5] = test system: Mus musculus; experiment: Anti-seizure activity was evaluated by Subcutaneous pentylenetetrazole seizure test at dose 300 mg/kg after 0.5 hours; ++ denotes antiseizure activity; type: functional, organism-based; parameters: dose 300 mg/kg
Outline: (§3)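 Phase I screen in mice: ip dosing at 30, 100, 300 and 600 mg/kg in 30% PEG 400, read 0.5 h and 4 h after. Pentylenetetrazol given sc at CD97 (85 mg/kg). Protection means no clonic spasm of at least 5 s over 30 min. Scored ++++ to + for 30 to 600 mg/kg.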

[6] = test system: Mus musculus; experiment: Anti-seizure activity was evaluated by Subcutaneous pentylenetetrazole seizure test at dose 300 mg/kg after 4.0 hours; ++ denotes antiseizure activity; type: functional, organism-based; parameters: dose 300 mg/kg; outline: as §3
[7] = test system: Mus musculus; experiment: Median effective dose was evaluated by Maximal electroshock seizure test through intraperitoneal administration; type: functional; details: ip
Outline: (§4)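 Phase II in mice, ip dosing in 30% PEG 400. Groups of 6-12 mice per dose until at least three points fall in 10-90% protection. […] MES: 50 mA, 0.2 s corneal. scMet: pentylenetetrazol 85 mg/kg sc.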

[8] = test system: Mus musculus; experiment: Median effective dose was evaluated by subcutaneous pentylenetetrazole seizure test through intraperitoneal administration; type: functional; outline: as §4
[9] = test system: Mus musculus; experiment: Median toxic dose was evaluated by […] through intraperitoneal administration; type: functional
[10] = species on record: Mus musculus; experiment: Time to peak activity was evaluated by Maximal electroshock seizure test in hours; type: functional
[11] = species on record: Mus musculus; experiment: Time to peak toxicity was evaluated by Maximal electroshock seizure test in hours; type: functional
[12] = species on record: Rattus norvegicus; experiment: Protective index (TD50/ED50) was determined against MES induced seizure in rat.; type: functional
Outline: (§5)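 Oral dosing in 30% PEG 400: phase IV in mice (0.01 mL/g), phase VI in Sprague-Dawley rats (0.004 mL/g). ED50/TD50 found as in phase II, at the stated time of peak effect. MES current 50 mA in mice, 150 mA in rats. Toxicity by rotorod in mice; positional sense, gait and stance in rats. PI = TD50/ED50.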

[13] = species on record: Rattus norvegicus; experiment: Protective index (TD50/ED50) was determined against scMet induced seizure in rat.; type: functional; outline: as §5
[14] = test system: Mus musculus; experiment: Anti-seizure activity was evaluated by Neurologic toxicity (rotarod test) at dose 300 mg/kg after 0.5 hours; ++ denotes antiseizure activity; type: functional, organism-based; parameters: dose 300 mg/kg; outline: as §2
[15] = test system: Mus musculus; experiment: Anti-seizure activity was evaluated by Subcutaneous pentylenetetrazole seizure test at dose 100 mg/kg after 0.5 hours; +++ denotes antiseizure activity; type: functional, organism-based; parameters: dose 100 mg/kg; outline: as §3
[16] = test system: Mus musculus; experiment: Inhibition of seizures induced in mice by a convulsant dose of bicuculline through ip administration; type: functional
Outline: (§6)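 Phase V differentiation in mice: test drug given ip at time of peak therapeutic effect, then the CD₉₇ of each convulsant (picrotoxin, bicuculline, strychnine) given ip as a 0.5% solution; observation 30 min for bicuculline and strychnine, 45 min for picrotoxin. Drug in 30% PEG 400, 0.01 mL/g. ED₅₀ with 95% confidence intervals from ≥3 points in the 10-90% protection range, groups of 6-12 mice.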

[17] = test system: Mus musculus; experiment: Inhibition of seizures induced in mice by a convulsant dose of strychnine through ip administration; type: functional; outline: as §6
[18] = test system: Mus musculus; experiment: Median Effective dose was evaluated by Subcutaneous pentylenetetrazole seizure test in mice by oral administration; type: functional
[19] = species on record: Mus musculus; experiment: Median hypnotic dose was evaluated by loss of righting reflex; type: functional
[20] = test system: Mus musculus; experiment: Time to peak effect in mice was evaluated by Maximal electroshock seizure (MES) test in hours by oral administration; type: functional
Outline: as §5, with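 “in rats. PTZ sc 85 mg/kg in mice, 70 mg/kg in rats. Toxicity by” for “in rats. Toxicity by”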

[21] = test system: Mus musculus; experiment: Time to peak effect in mice was evaluated by Neurologic toxicity (rotarod test) in hours by oral administration; type: functional
Outline: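 Oral dosing in mice in 30% PEG 400 (0.01 mL/g). Neurologic deficit was scored by the rotorod ataxia test, and the time of peak effect was given in hours.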

[22] = test system: Mus musculus; experiment: Time to peak effect in mice was evaluated by Subcutaneous pentylenetetrazole seizure test in hours by oral administration; type: functional
Outline: as §5, with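 “in rats. PTZ sc 85 mg/kg in mice, 70 mg/kg in rats. Toxicity by” for “in rats. Toxicity by”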

[23] = test system: Rattus norvegicus; experiment: (§7) Median Effective dose was evaluated by Subcutaneous pentylenetetrazole seizure test in Rats by oral administration; type: functional
[24] = test system: Rattus norvegicus; experiment: (§8) Time to peak effect in Rats was evaluated by Maximal electroshock seizure (MES) test in hours by oral administration; type: functional
Outline: as §5, with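 “in rats. PTZ sc 85 mg/kg in mice, 70 mg/kg in rats. Toxicity by” for “in rats. Toxicity by”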

[25] = test system: Rattus norvegicus; experiment: (§9) Time to peak effect in Rats was evaluated by Subcutaneous pentylenetetrazole seizure test in hours by oral administration; type: functional
Outline: as §5, with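 “in rats. PTZ sc 85 mg/kg in mice, 70 mg/kg in rats. Toxicity by” for “in rats. Toxicity by”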

[26] = test system: Rattus norvegicus; experiment: (§10) Time to peak effect in Rats was evaluated by Neurologic toxicity (rotarod test) in hours by oral administration; type: functional
[27] = test system: Mus musculus; experiment: Inhibition of picrotoxin-induced seizures in mice by ip administration at 250-1000 mg/kg (h= maximum 62.5% protection); type: functional, organism-based; outline: as §6
[28] = test system: Mus musculus; experiment: Median Effective dose was evaluated by Maximal electroshock seizure (MES) test in mice by oral administration up to 2000 mg/kg; f=no protection; type: functional, organism-based; parameters: dose 2000 mg/kg
[29] = test system: Mus musculus; experiment: Median lethal dose was evaluated by mortality after 24 hr through ip injection administration; type: functional
Outline: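 Mice were dosed ip in 30% PEG 400. Mortality was scored 24 h after injection in groups of eight. The 24-h LD₅₀ was derived as for the ED₅₀/TD₅₀, with 95% confidence intervals.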

[30] = test system: Mus musculus; experiment: […] was evaluated by Neurologic toxicity (rotarod test) in mice by oral administration; type: functional
Outline: as §5, with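 “in rats. PTZ sc 85 mg/kg in mice, 70 mg/kg in rats. Toxicity by” for “in rats. Toxicity by”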

[31] = test system: Mus musculus; experiment: as §9; type: functional
Outline: (§11)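 Oral dosing in Sprague-Dawley rats (30% PEG 400, 0.004 mL/g). Time to peak effect, in hours, was read in the MES test (150 mA, 60 Hz, corneal, 0.2 s; loss of tonic hind-leg extension) and in the scMet test (pentylenetetrazol 70 mg/kg sc; no clonus ≥5 s within 30 min).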

[32] = test system: Mus musculus; experiment: Median Effective dose was evaluated by Maximal electroshock seizure (MES) test in Rats by oral administration up to 1200 mg/kg; g= no protection; type: functional, organism-based; parameters: dose 1200 mg/kg
[33] = test system: Mus musculus; experiment: as §7; type: functional
[34] = test system: Mus musculus; experiment: as §8; type: functional; outline: as §11
[35] = test system: Mus musculus; experiment: as §10; type: functional

| SMILES | Activity [1] | Activity [4] | Activity [6] | ED50 [7] [mg/kg] | ED50 [8] [mg/kg] | TD50 [9] [mg/kg] | TPE [10] | TPE [11] | PI [12] | PI [13] | ED50 [16] [mg/kg] | ED50 [18] [mg/kg] | HD50 [19] [mg/kg] | TPE [20] [h] | TPE [21] [h] | TPE [22] [h] | further results |
| --- | --- | --- | --- | --- | --- | --- | --- | --- | --- | --- | --- | --- | --- | --- | --- | --- | --- |
| COc1cccc(CC(=O)NS(=O)(=O)C(F)(F)F)c1 | Antiseizure activity | Antiseizure activity | Antiseizure activity | 19 | 77 | 325 | 2 | 2 | 17 | 4.2 |  |  |  |  |  |  | Activity [2]: Antiseizure activity; Activity [3]: Antiseizure activity; Activity [5]: Antiseizure activity |
| O=C(Cc1cccc(Cl)c1)NS(=O)(=O)C(F)(F)F | Antiseizure activity | Antiseizure activity | Antiseizure activity | 6.8 | 35 | 249 | 2 | 0.5 | 37 | 7.2 |  |  |  |  |  |  | Activity [14]: Antiseizure activity; Activity [15]: Antiseizure activity |
| CCCC(CCC)C(=O)O [VALPROIC ACID] |  |  |  |  | 149 |  | 0.25 | 0.25 |  |  | 360 | 388 | 885 | 1 | 2 | 1 | ED50 [17]: 387 mg/kg; ED50 [23]: 180 mg/kg; TPE [24]: 0.5 h; TPE [25]: 0.5 h; TPE [26]: 1 h |
| CCC1(C)CC(=O)NC1=O (centres undefined) [ETHOSUXIMIDE] |  |  |  | > 1000 | 130 | 441 | 0.5 | 0.5 |  |  | 459 | 193 | 850 | 0.5 | 1 | 0.5 | ED50 [27]: Max protection; ED50 [28]: No protection; LD50 [29]: 1810 mg/kg; TD50 [30]: 879 mg/kg; TPE [31]: 2 h; ED50 [32]: No protection; ED50 [33]: 54 mg/kg; TPE [34]: 2 h; TPE [35]: 2 h |

— ChEMBL document CHEMBL1129543, “Synthesis and evaluation of N-(phenylacetyl)trifluoromethanesulfonamides as anticonvulsant agents” (J Med Chem, 1996)
